This is an account of results in ChEMBL document CHEMBL1156534, “Hemopressin is an inverse agonist of CB1 cannabinoid receptors” (Proc Natl Acad Sci U S A, 2007).

Calls of active or inactive are those of the source. No cut-off for these calls is given here.

Format in all cases: functional, cell-based
For test [1], the target named is T1, Alpha-2A adrenergic receptor (Homo sapiens) (UniProt P08913).
T1 sequence (whole entry): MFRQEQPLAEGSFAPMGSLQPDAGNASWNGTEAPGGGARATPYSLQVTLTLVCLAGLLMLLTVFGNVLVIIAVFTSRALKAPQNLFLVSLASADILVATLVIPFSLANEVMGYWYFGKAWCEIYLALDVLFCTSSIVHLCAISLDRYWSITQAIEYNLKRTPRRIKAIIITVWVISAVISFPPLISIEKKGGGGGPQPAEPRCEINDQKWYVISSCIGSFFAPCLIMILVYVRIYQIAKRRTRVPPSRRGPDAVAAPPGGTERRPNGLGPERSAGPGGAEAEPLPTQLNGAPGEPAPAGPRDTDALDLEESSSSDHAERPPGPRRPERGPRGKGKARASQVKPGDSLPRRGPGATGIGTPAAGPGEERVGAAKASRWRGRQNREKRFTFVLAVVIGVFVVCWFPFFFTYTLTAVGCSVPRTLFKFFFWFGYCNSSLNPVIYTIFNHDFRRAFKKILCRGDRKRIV
The test is described as follows: Antagonist activity at alpha2A adrenergic receptor expressed in HEK293 cells assessed as blockade of clonidine-mediated decrease in secreted alkaline phosphatase activity at 1 uM after 6 hrs relative to control. In a few lines: (§1)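 HEK-293 cells transiently co-transfected with pCRE-SeAP and a Flag-tagged receptor, 30,000 cells/well on poly-L-lysine. They were serum-starved 16–18 h, then exposed 6 h in serum-free medium to 10 μM forskolin (omitted for β2) plus the receptor agonist (100 nM), with or without peptide (1 μM). Heat-treated supernatant SeAP was read by CSPD chemiluminescence. Mean ± SEM, n = 6.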

The target of test [2] is T2, Type-2 angiotensin II receptor (Homo sapiens) (UniProt P50052).
T2 sequence (whole entry): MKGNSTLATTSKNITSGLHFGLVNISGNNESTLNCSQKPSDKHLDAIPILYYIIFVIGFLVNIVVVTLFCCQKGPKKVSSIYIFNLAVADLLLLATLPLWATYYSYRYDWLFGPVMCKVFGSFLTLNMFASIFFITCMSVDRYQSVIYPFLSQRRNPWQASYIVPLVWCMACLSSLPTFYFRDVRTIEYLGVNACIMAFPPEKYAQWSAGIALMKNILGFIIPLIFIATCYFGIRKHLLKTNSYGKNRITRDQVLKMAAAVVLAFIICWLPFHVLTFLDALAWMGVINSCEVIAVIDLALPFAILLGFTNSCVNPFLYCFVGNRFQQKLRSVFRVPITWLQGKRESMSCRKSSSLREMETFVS
Description: Antagonist activity at AT2 angiotensin receptor expressed in SKNSH cells assessed as blockade of angiotensin 2-induced increase in antibody recognition at 100 nM by ELISA. Details: scale not given: the % may be the effect or the level left. For orientation: An ELISA detects its analyte on a solid surface through an enzyme-linked reagent.

The target in test [3] is Cannabinoid receptor 1 (Homo sapiens) (UniProt P21554). The test is described as follows: Antagonist activity at CB1 receptor expressed in Neuro 2A cells assessed as blockade of Hu210-mediated increase in number of neurite outgrowth at 10 uM after 16 hrs. Summed up:
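Neuro 2A cells transfected with Flag-tagged CB1 or CB2 were exposed 16 h in 0.1% FBS medium to 100 nM Hu-210 with or without 10 μM peptide. The percentage of cells extending neurites was scored and normalized to untreated cells (100%). Mean ± SE of triplicate experiments.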

For test [4], the target named is Delta-type opioid receptor (Homo sapiens) (UniProt P41143). Description: Antagonist activity at delta opioid receptor expressed in HEK293 cells assessed as blockade of secreted alkaline phosphatase activity at 1 uM after 6 hrs relative to control. In a few lines:
as §1

Sequence of Delta-type opioid receptor (Homo sapiens) (P41143 whole entry): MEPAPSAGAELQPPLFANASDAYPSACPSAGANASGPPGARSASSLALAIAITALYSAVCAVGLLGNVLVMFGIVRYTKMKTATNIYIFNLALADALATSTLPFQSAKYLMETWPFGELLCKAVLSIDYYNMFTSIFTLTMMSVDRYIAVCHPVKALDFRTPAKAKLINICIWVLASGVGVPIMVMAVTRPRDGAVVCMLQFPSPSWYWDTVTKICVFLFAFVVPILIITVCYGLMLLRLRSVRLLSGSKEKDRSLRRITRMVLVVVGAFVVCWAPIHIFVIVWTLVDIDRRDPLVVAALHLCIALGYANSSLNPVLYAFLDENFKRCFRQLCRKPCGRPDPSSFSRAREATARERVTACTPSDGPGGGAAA
Sequence of Cannabinoid receptor 1 (Homo sapiens) (P21554 whole entry): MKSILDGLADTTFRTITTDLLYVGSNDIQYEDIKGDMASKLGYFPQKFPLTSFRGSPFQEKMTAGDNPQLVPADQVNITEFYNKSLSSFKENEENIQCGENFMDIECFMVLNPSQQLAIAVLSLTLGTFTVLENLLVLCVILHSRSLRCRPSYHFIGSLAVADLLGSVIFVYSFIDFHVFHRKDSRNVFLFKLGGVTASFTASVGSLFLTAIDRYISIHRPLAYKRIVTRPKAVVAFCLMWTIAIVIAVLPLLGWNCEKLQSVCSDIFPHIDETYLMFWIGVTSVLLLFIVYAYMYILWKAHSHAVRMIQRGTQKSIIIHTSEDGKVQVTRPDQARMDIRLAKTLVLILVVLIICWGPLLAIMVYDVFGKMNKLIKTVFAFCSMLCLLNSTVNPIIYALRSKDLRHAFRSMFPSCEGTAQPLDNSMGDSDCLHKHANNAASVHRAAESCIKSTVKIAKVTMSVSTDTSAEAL

On to `CC(C)C[C@H](NC(=O)[C@H](Cc1ccccc1)NC(=O)[C@H](CCCCN)NC(=O)[C@H](Cc1ccccc1)NC(=O)[C@H](CC(N)=O)NC(=O)[C@@H](NC(=O)[C@@H]1CCCN1)C(C)C)C(=O)N[C@@H](CO)C(=O)N[C@@H](Cc1cnc[nH]1)C(=O)O` [HEMOPRESSIN], for which the Activity in test [1] is 0.53; in test [2], 137%; in test [4], 0.9. Further, the outcome in test [3] was Active.
